Test system: Erythrocyte
Assay: Antisickling activity in human homozygous sickle red blood cells at 2 mM incubated for 2 hrs under hypoxic condition relative to control
Assay type: functional
Conditions: not given
Summary of the method: (§1)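 Sickle (SS) red cell suspensions at 20% hematocrit, with or without compound (0.5, 1.0, 2.0 mM; DMSO <2% final, also in controls), held in air at 37°C for 1 h, then under 4% O2/96% N2 at 37°C for 2 h. Aliquots fixed in 2% glutaraldehyde without air exposure; sickling scored on bright-field images at 40x. Mean ± SD, three biological replicates.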

Row | SMILES | inhibition at 2000 µM
1 | COc1ccc(C=O)c(OCc2ccccn2)c1 | 51.3%
2 | COc1ccc(OCc2ccncc2)c(C=O)c1 | 85.9%
3 | COc1ccc(OCc2ccccn2)c(C=O)c1 | 90.3%
4 | COc1cc(C=O)ccc1O [VANILLIN] | 7.3%
5 | COc1ccc(OCc2cccnc2)c(C=O)c1 | 90.5%

Test system: Erythrocyte
Assay: Antisickling activity in human homozygous sickle red blood cells at 1 mM incubated for 2 hrs under hypoxic condition relative to control
Assay type: functional
Conditions: not given
Summary of the method: as §1

Row | SMILES | inhibition at 1000 µM
6 | COc1ccc(C=O)c(OCc2ccccn2)c1 | 13.5%
7 | COc1ccc(OCc2ccncc2)c(C=O)c1 | 60.4%
8 | COc1ccc(OCc2ccccn2)c(C=O)c1 | 64.8%
9 | COc1cc(C=O)ccc1O [VANILLIN] | 7.3%
10 | COc1ccc(OCc2cccnc2)c(C=O)c1 | 59.5%

Target: T1, Hemoglobin HbA (Homo sapiens) (UniProt P69905+P68871)
Assay: Inhibition of sickle hemoglobin polymerization in human homozygous sickle red blood cells assessed as formation of high oxygen affinity schiff-base adducts at 0.5 mM incubated under air for 1 hr followed by 2 hrs incubation under hypoxic condition by HPLC method relative to control
Parameters: scale not given: the % may be the effect or the level left
Conditions: not given
Summary of the method: (§2)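 Lysates from SS cells (20% hematocrit) exposed to 0.5, 1.0 or 2.0 mM compound, 1 h air then 2 h 4% O2 at 37°C. Cells washed in PBS and lysed hypotonically. Hb S adduct percentage taken from weak cation-exchange HPLC elution patterns (Poly CAT A column). Mean ± SD of three biological replicates.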

T1 sequence (P68871 2-147 partner limits assumed): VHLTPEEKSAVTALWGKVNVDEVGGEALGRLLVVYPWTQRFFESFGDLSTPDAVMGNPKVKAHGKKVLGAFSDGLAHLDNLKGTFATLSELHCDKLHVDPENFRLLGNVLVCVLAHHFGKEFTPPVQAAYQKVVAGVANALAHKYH
T1 sequence (P69905 2-142 limits assumed): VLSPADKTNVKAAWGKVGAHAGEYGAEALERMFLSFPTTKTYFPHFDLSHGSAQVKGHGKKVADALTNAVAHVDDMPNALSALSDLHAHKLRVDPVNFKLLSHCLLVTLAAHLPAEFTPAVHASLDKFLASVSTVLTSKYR

Row | SMILES | Activity
11 | COc1ccc(C=O)c(OCc2ccccn2)c1 | 12%
12 | COc1ccc(OCc2ccncc2)c(C=O)c1 | 32.8%
13 | COc1ccc(OCc2ccccn2)c(C=O)c1 | 26.3%
14 | COc1cc(C=O)ccc1O [VANILLIN] | 3.3%

Target: T1, Hemoglobin HbA (Homo sapiens)
Assay: (§3) Induction of R-state stabilization of Hb in human homozygous sickle red blood cells assessed as change in oxygen pressure at which hemolysates are 50% saturated with oxygen at 2 mM incubated under air for 1 hr followed by 2 hrs incubation under hypoxic condition by oxygen equilibrium curve analysis relative to control
Conditions: not given
Summary of the method: (§4)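 SS cells (20% hematocrit) given 0.5–2.0 mM compound, 1 h in air at 37°C, then 2 h hypoxia (4% O2) at 37°C. Cells washed in PBS and lysed hypotonically. About 100 μL clarified lysate placed in 4 ml 0.1 M potassium phosphate, pH 7.0, and read on a Hemox analyzer. ΔP50 = (P50 untreated − P50 treated)/P50 untreated × 100, relative to DMSO controls. Three biological replicates.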

Row | SMILES | Activity
15 | COc1ccc(C=O)c(OCc2ccccn2)c1 | 34.2%
16 | COc1ccc(OCc2ccncc2)c(C=O)c1 | 55.6%
17 | COc1ccc(OCc2ccccn2)c(C=O)c1 | 61.4%
18 | COc1cc(C=O)ccc1O [VANILLIN] | 21%
19 | COc1ccc(OCc2cccnc2)c(C=O)c1 | 75.8%

Target: T1, Hemoglobin HbA (Homo sapiens)
Assay: Inhibition of sickle hemoglobin polymerization in human homozygous sickle red blood cells assessed as formation of high oxygen affinity schiff-base adducts at 1 mM incubated under air for 1 hr followed by 2 hrs incubation under hypoxic condition by HPLC method relative to control
Parameters: scale not given: the % may be the effect or the level left
Conditions: not given
Summary of the method: as §2

Row | SMILES | Activity
20 | COc1ccc(C=O)c(OCc2ccccn2)c1 | 24.8%
21 | COc1ccc(OCc2ccncc2)c(C=O)c1 | 58.7%
22 | COc1ccc(OCc2ccccn2)c(C=O)c1 | 55.3%
23 | COc1cc(C=O)ccc1O [VANILLIN] | 5.6%
24 | COc1ccc(OCc2cccnc2)c(C=O)c1 | 79%

Target: T1, Hemoglobin HbA (Homo sapiens)
Assay: Inhibition of sickle hemoglobin polymerization in human homozygous sickle red blood cells assessed as formation of high oxygen affinity schiff-base adducts at 2 mM incubated under air for 1 hr followed by 2 hrs incubation under hypoxic condition by HPLC method relative to control
Parameters: scale not given: the % may be the effect or the level left
Conditions: not given
Summary of the method: as §2

Row | SMILES | Activity
25 | COc1ccc(C=O)c(OCc2ccccn2)c1 | 51.6%
26 | COc1ccc(OCc2ccncc2)c(C=O)c1 | 82.5%
27 | COc1ccc(OCc2ccccn2)c(C=O)c1 | 79.5%
28 | COc1cc(C=O)ccc1O [VANILLIN] | 12%
29 | COc1ccc(OCc2cccnc2)c(C=O)c1 | 100%

Target: T1, Hemoglobin HbA (Homo sapiens)
Assay: as §3, with “at 0.5” for “at 2”
Conditions: not given
Summary of the method: as §4

Row | SMILES | Activity
30 | COc1ccc(C=O)c(OCc2ccccn2)c1 | 8.1%
31 | COc1ccc(OCc2ccncc2)c(C=O)c1 | 7.9%
32 | COc1ccc(OCc2ccccn2)c(C=O)c1 | 22%
33 | COc1cc(C=O)ccc1O [VANILLIN] | 1.2%
34 | COc1ccc(OCc2cccnc2)c(C=O)c1 | 24.8%

Target: T1, Hemoglobin HbA (Homo sapiens)
Assay: as §3, with “at 1” for “at 2”
Conditions: not given
Summary of the method: as §4

Row | SMILES | Activity
35 | COc1ccc(C=O)c(OCc2ccccn2)c1 | 20.9%
36 | COc1ccc(OCc2ccncc2)c(C=O)c1 | 31.5%
37 | COc1ccc(OCc2ccccn2)c(C=O)c1 | 38.1%
38 | COc1cc(C=O)ccc1O [VANILLIN] | 10.6%
39 | COc1ccc(OCc2cccnc2)c(C=O)c1 | 49.2%

Test system: Erythrocyte
Assay: Antisickling activity in human homozygous sickle red blood cells at 0.5 mM incubated for 2 hrs under hypoxic condition relative to control
Assay type: functional
Conditions: not given
Summary of the method: as §1

Row | SMILES | inhibition at 500 µM
40 | COc1ccc(C=O)c(OCc2ccccn2)c1 | 7.6%
41 | COc1ccc(OCc2ccncc2)c(C=O)c1 | 21.7%
42 | COc1ccc(OCc2ccccn2)c(C=O)c1 | 24.3%
43 | COc1cc(C=O)ccc1O [VANILLIN] | 4.2%
44 | COc1ccc(OCc2cccnc2)c(C=O)c1 | 14.9%

Target: T1, Hemoglobin HbA (Homo sapiens)
Assay: Inhibition of sickle hemoglobin polymerization in human cell free hemoglobin matrix assessed as formation of high oxygen affinity schiff-base adducts incubated for 60 to 90 mins by HPLC method relative to control
Assay type: protein-complex assay
Parameters: scale not given: the % may be the effect or the level left
Conditions: not given

Row | SMILES | Activity
45 | COc1ccc(OCc2ccncc2)c(C=O)c1 | 100%
46 | COc1ccc(OCc2ccccn2)c(C=O)c1 | 100%
47 | COc1ccc(OCc2cccnc2)c(C=O)c1 | 100%

Target: T1, Hemoglobin HbA (Homo sapiens)
Assay: Inhibition of sickle hemoglobin polymerization in human cell free hemoglobin matrix assessed as formation of high oxygen affinity schiff-base adducts incubated for 90 mins by HPLC method relative to control
Assay type: protein-complex assay
Parameters: scale not given: the % may be the effect or the level left
Conditions: not given

Row | SMILES | Activity
48 | COc1ccc(C=O)c(OCc2ccccn2)c1 | 50%

Target: T1, Hemoglobin HbA (Homo sapiens)
Assay: Inhibition of sickle hemoglobin polymerization in human whole blood assessed as formation of high oxygen affinity schiff-base adducts by HPLC method
Assay type: protein-complex assay
Conditions: TDE = time-dependent effect
Summary of the method: (§5)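 Normal donor whole blood (30% hematocrit) or purified Hb (1.56 mM) incubated with compound (0.5, 1.0, 2.0 mM) at 37°C with shaking at 140 rpm for up to 24 h. Samples taken at 0.5, 1, 2, 4, 8, 12 and 24 h and quenched with cyanoborohydride/borohydride to fix Schiff-base adducts. Adducts quantified by cation-exchange HPLC. Peak read from the %modification-vs-time curve; AUC(0–24) by linear trapezoidal rule.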

Row | SMILES | Activity
49 | COc1ccc(C=O)c(OCc2ccccn2)c1 | Tde
50 | COc1ccc(OCc2ccncc2)c(C=O)c1 | Tde
51 | COc1ccc(OCc2ccccn2)c(C=O)c1 | Tde
52 | COc1cc(C=O)ccc1O [VANILLIN] | Tde
53 | COc1ccc(OCc2cccnc2)c(C=O)c1 | Tde

Target: T1, Hemoglobin HbA (Homo sapiens)
Assay: Inhibition of sickle hemoglobin polymerization in human whole blood assessed as formation of high oxygen affinity schiff-base adducts at 2 mM after 2 hrs by HPLC method relative to control
Assay type: protein-complex assay
Parameters: scale not given: the % may be the effect or the level left
Conditions: not given
Summary of the method: as §5

Row | SMILES | Activity
54 | COc1ccc(OCc2ccncc2)c(C=O)c1 | 45%
55 | COc1ccc(OCc2cccnc2)c(C=O)c1 | 50%

Target: T1, Hemoglobin HbA (Homo sapiens)
Assay: Inhibition of sickle hemoglobin polymerization in human whole blood assessed as formation of high oxygen affinity schiff-base adducts at 2 mM measured up to 24 hrs by HPLC method relative to control
Assay type: protein-complex assay
Parameters: scale not given: the % may be the effect or the level left
Conditions: not given
Summary of the method: as §5

Row | SMILES | Activity
56 | COc1ccc(C=O)c(OCc2ccccn2)c1 | 60%
57 | COc1ccc(OCc2ccncc2)c(C=O)c1 | 15%
58 | COc1ccc(OCc2cccnc2)c(C=O)c1 | 25%

Target: T1, Hemoglobin HbA (Homo sapiens)
Assay: Inhibition of sickle hemoglobin polymerization in human whole blood assessed as formation of high oxygen affinity schiff-base adducts at 2 mM measured at 12 hrs by HPLC method relative to control
Assay type: protein-complex assay
Parameters: scale not given: the % may be the effect or the level left
Conditions: not given
Summary of the method: as §5

Row | SMILES | Activity
59 | COc1ccc(OCc2ccccn2)c(C=O)c1 | 50%

Target: T1, Hemoglobin HbA (Homo sapiens)
Assay: Inhibition of sickle hemoglobin polymerization in human whole blood assessed as formation of high oxygen affinity schiff-base adducts at 2 mM measured at 2 hrs by HPLC method relative to control
Assay type: protein-complex assay
Parameters: scale not given: the % may be the effect or the level left
Conditions: not given
Summary of the method: as §5

Row | SMILES | Activity
60 | COc1ccc(OCc2ccncc2)c(C=O)c1 | 50%
61 | COc1ccc(OCc2cccnc2)c(C=O)c1 | 50%

Target: T1, Hemoglobin HbA (Homo sapiens)
Assay: Inhibition of sickle hemoglobin polymerization in human whole blood assessed as formation of high oxygen affinity schiff-base adducts at 2 mM measured after 24 hrs by HPLC method relative to control
Assay type: protein-complex assay
Parameters: scale not given: the % may be the effect or the level left
Conditions: not given
Summary of the method: as §5

Row | SMILES | Activity
62 | COc1ccc(OCc2ccncc2)c(C=O)c1 | 15%
63 | COc1ccc(OCc2ccccn2)c(C=O)c1 | 45%
64 | COc1ccc(OCc2cccnc2)c(C=O)c1 | 25%

Test system: Erythrocyte
Assay: Antisickling activity in human homozygous sickle red blood cells incubated for 2 hrs under hypoxic condition
Assay type: functional, cell-based
Conditions: not given
Summary of the method: as §1

Row | SMILES | Activity
65 | COc1ccc(C=O)c(OCc2ccccn2)c1 | Dose-dependent effect
66 | COc1ccc(OCc2ccncc2)c(C=O)c1 | Dose-dependent effect
67 | COc1ccc(OCc2ccccn2)c(C=O)c1 | Dose-dependent effect
68 | COc1cc(C=O)ccc1O [VANILLIN] | Dose-dependent effect
69 | COc1ccc(OCc2cccnc2)c(C=O)c1 | Dose-dependent effect

Target: T1, Hemoglobin HbA (Homo sapiens)
Assay: Inhibition of sickle hemoglobin polymerization in human homozygous sickle red blood cells assessed as formation of high oxygen affinity schiff-base adducts incubated under air for 1 hr followed by 2 hrs incubation under hypoxic condition by HPLC method
Conditions: not given
Summary of the method: as §2

Row | SMILES | Activity
70 | COc1ccc(C=O)c(OCc2ccccn2)c1 | Dose-dependent effect
71 | COc1ccc(OCc2ccncc2)c(C=O)c1 | Dose-dependent effect
72 | COc1ccc(OCc2ccccn2)c(C=O)c1 | Dose-dependent effect
73 | COc1cc(C=O)ccc1O [VANILLIN] | Dose-dependent effect
74 | COc1ccc(OCc2cccnc2)c(C=O)c1 | Dose-dependent effect

Target: T1, Hemoglobin HbA (Homo sapiens)
Assay: Induction of R-state stabilization of Hb in human homozygous sickle red blood cells assessed as change in oxygen pressure at which hemolysates are 50% saturated with oxygen incubated under air for 1 hr followed by 2 hrs incubation under hypoxic condition by oxygen equilibrium curve analysis
Conditions: not given
Summary of the method: as §4

Row | SMILES | Activity
75 | COc1ccc(C=O)c(OCc2ccccn2)c1 | Dose-dependent effect
76 | COc1ccc(OCc2ccncc2)c(C=O)c1 | Dose-dependent effect
77 | COc1ccc(OCc2ccccn2)c(C=O)c1 | Dose-dependent effect
78 | COc1cc(C=O)ccc1O [VANILLIN] | Dose-dependent effect
79 | COc1ccc(OCc2cccnc2)c(C=O)c1 | Dose-dependent effect

Reference: ChEMBL document CHEMBL4219223, “Rational design of pyridyl derivatives of vanillin for the treatment of sickle cell disease” (2018)
